What all share (format): functional
The nature of test [1]: Antidiabetic nephropathic activity in rat glomerular mesangial cells assessed as reduction of high-glucose induced fibronectin expression at 1 uM treated 12 to 24 hrs after serum-deprivation measured after 24 hrs by Western blot analysis relative to beta-actin expression. For orientation: In western blotting, separated proteins are transferred to a membrane and probed.
A short description of test [2]: Antidiabetic nephropathic activity in rat glomerular mesangial cells assessed as reduction of high-glucose induced fibronectin expression at 10 uM treated 12 to 24 hrs after serum-deprivation measured after 24 hrs by Western blot analysis relative to beta-actin expression.
The species named for a further test is Rattus norvegicus. Nature of the test: Antidiabetic nephropathic activity in rat glomerular mesangial cells assessed as reduction of high-glucose induced cell proliferation at 1 to 10 uM treated 12 after serum-deprivation measured after 24 hrs by MTT assay. Put shortly:
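Rat glomerular mesangial cells serum-deprived 12 h, then given high glucose (25 mM) for 24 h with or without compound at different concentrations. Proliferation read by MTT assay after 24 h, compared against normal-glucose cells.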
For orientation: Formazan colour is commonly taken as a measure of viable cells.

A short description of test [3]: Antidiabetic nephropathic activity in rat glomerular mesangial cells assessed as reduction of high-glucose induced NADPH-dependent ROS production by measuring NADPH oxidase activity at 1 uM treated 12 after serum-deprivation measured after 24 hrs by DHE staining. Put shortly: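 Rat glomerular mesangial cells serum-deprived 12 h, then given high glucose (25 mM) for 24 h with or without compound. NADPH-dependent superoxide generation (NADPH oxidase activity) measured in parallel with DHE staining. Superoxide expressed as relative light units per mg protein.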

The source made the active and inactive calls. The rule behind the calls is not given here.

For `CC(=O)OC[C@@H]1C[C@@H](n2cc(C)c(=O)n(C(=O)c3ccccc3)c2=O)C[C@@H]1COC(C)=O`, the Activity was 65 a.u in test [1] and 40 a.u in test [2].
The corresponding values for `CC(=O)OC[C@@H]1C[C@@H](n2ccc(=O)n(C(=O)c3ccccc3)c2=O)C[C@@H]1COC(C)=O` are 64 a.u and 57 a.u.
The corresponding values for `CCOC(=O)[C@H]1C[C@H](n2cc(C)c(=O)n(C(=O)c3ccccc3)c2=O)C[C@H]1C(=O)OCC` are 68 a.u and 66 a.u.
As to `CCOC(=O)[C@H]1C[C@H](n2ccc(=O)n(C(=O)c3ccccc3)c2=O)C[C@H]1C(=O)OCC`, the result (in the test listed under Rattus norvegicus; in test [3]) was Active. Moreover, the Activity in test [1] was determined as 26 a.u; in test [2], 20 a.u.
As for `CC(=O)OC[C@@H]1CC(n2cc(C)c(=O)n(C(=O)c3ccccc3)c2=O)C[C@H]1COC(C)=O` (racemic), the figures for the Activity in test [1] and in test [2] were 59 a.u and 53 a.u, respectively.
Turning to `CC(=O)OC[C@@H]1CC(n2ccc(=O)n(C(=O)c3ccccc3)c2=O)C[C@H]1COC(C)=O` (racemic), the Activity in test [1] stood at 55 a.u; in test [2] it was 52 a.u.
As for `CCOC(=O)[C@@H]1CC(n2cc(C)c(=O)n(C(=O)c3ccccc3)c2=O)C[C@H]1C(=O)OCC` (racemic), the outcome (in the test filed under Rattus norvegicus; in test [3]) was Active. Besides, the Activity in test [1] was found to be 25 a.u; in test [2] it was 20 a.u.
With `CCOC(=O)[C@@H]1CC(n2ccc(=O)n(C(=O)c3ccccc3)c2=O)C[C@H]1C(=O)OCC` (racemic), the Activity in test [1] turned out to be 67 a.u; in test [2] it was 60 a.u.

Source of the values: ChEMBL document CHEMBL2311423, “Novel carbocyclic nucleoside analogs suppress glomerular mesangial cells proliferation and matrix protein accumulation through ROS-dependent mechanism in the diabetic milieu” (Bioorg Med Chem Lett, 2013).
